# Data taken from ChEMBL document CHEMBL1122583, “Structure-activity relationships among DNA gyrase inhibitors. Synthesis and biological evaluation of 1,2-dihydro-4, 4-dimethyl-1-oxo-2-naphthalenecarboxylic acids as 1-carba bioisosteres of oxolinic acid” (1984).
# Tests used:
# [1] = system: Candida albicans; test: In vitro antifungal activity against Candida albicans (ATCC 10231); assay type: functional
# [2] = system: Klebsiella pneumoniae; test: In vitro antifungal activity against Klebsiella pneumoniae AD (ATCC 10031); assay type: functional
# [3] = system: Salmonella enterica subsp. enterica serovar Gallinarum; test: In vitro antifungal activity against Salmonella gallinarum (ATCC 9184); assay type: functional
# [4] = system: Staphylococcus aureus; test: In vitro antifungal activity against Staphylococcus aureus (ATCC 13709); assay type: functional
# [5] = system: Mycolicibacterium smegmatis; test: In vitro antifungal activity against Mycobacterium smegmatis (ATCC 607); assay type: functional
# [6] = system: Escherichia coli; test: In vitro antifungal activity against Escherichia coli (ATCC 9637); assay type: functional
# [7] = system: Nucleic Acid; test: In vitro DNA gyrase inhibition activity; assay type: nucleic-acid assay
# Procedure, shortened: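 DNA gyrase holoenzyme, purified using a heparin-Sepharose affinity column in place of the DEAE-cellulose step. Supercoiling of relaxed ColE1 plasmid was run on 1% agarose horizontal gels. Relaxed and supercoiled bands were quantified by densitometry of photographic negatives. Because inhibition is noncompetitive, Ki was taken as the concentration giving 50% inhibition of supercoil band formation.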
SMILES,MIC [1] [µg/mL],MIC [2] [µg/mL],MIC [3] [µg/mL],MIC [4] [µg/mL],MIC [5] [µg/mL],MIC [6] [µg/mL],Ki (concentration giving 50% inhibition of gyrase supercoiling) [7] [µg/mL]
CCn1cc(C(=O)O)c(=O)c2ccc(C)nc21 [NALIDIXIC ACID],> 100,3.13,12.5,100,> 100,12.5,–
CCn1cc(C(=O)O)c(=O)c2cc3c(cc21)OCO3 [OXOLINIC ACID],> 100,< 0.1,0.78,3.13,50,0.78,–
CC1(C)C=C(C(=O)O)C(=O)c2cc3c(cc21)CCO3,> 500,> 500,500,500,500,> 500,300

# Now from value to molecule:
MIC [1] [µg/mL],MIC [2] [µg/mL],MIC [3] [µg/mL],MIC [4] [µg/mL],MIC [5] [µg/mL],MIC [6] [µg/mL],Ki (concentration giving 50% inhibition of gyrase supercoiling) [7] [µg/mL],SMILES
> 100,> 100,> 100,> 100,> 100,> 100,> 1000,COc1cc2c(cc1OC)C(C)(C)C=C(C(=O)O)C2=O
> 500,> 500,500,500,500,> 500,300,CC1(C)C=C(C(=O)O)C(=O)c2cc3c(cc21)OCO3
> 250,> 250,50,6.25,50,> 250,2000,CC1(C)C=C(C(=O)O)C(=O)c2ccccc21
> 100,> 100,> 100,> 100,> 100,> 100,300,CC1(C)C=C(C(=O)O)C(=O)c2ccc3c(c21)OCC3
